Measured values gathered from unrelated publications.
Each line is one published result; the experiments were not run side by side.
Tspo: Translocator protein (Tspo, Rattus norvegicus, UniProt P16257)
ADRA1A: Alpha-1A adrenergic receptor (ADRA1A, Homo sapiens, UniProt P35348)
HRH2: Histamine H2 receptor (HRH2, Homo sapiens, UniProt P25021)

CNC(=O)[C@@]12C[C@@H]1[C@@H](n1cnc3c(NC)nc(C#Cc4ccc(Br)s4)nc31)[C@H](O)[C@@H]2O  Ki (Tspo; ligand displacement, radioligand): > 10000 nM
O=C1c2ccccc2CCN1CCCCN1CCN(c2cccc(Cl)c2Cl)CC1  Ki (ADRA1A; ligand displacement, radioligand): 117 nM
O=C(O)c1cc(O)c2c(c1)C(=O)c1cc(O)cc(O)c1C2=O  Ki (Amine oxidase [flavin-containing] A (MAOA, Homo sapiens, UniProt P21397); enzyme activity, inhibitor): 38600 nM
Cc1nc2cc(OCCCCN3CCN(c4cccc(Cl)c4Cl)CC3)ccc2s1  Ki (HRH2; ligand displacement, radioligand): 680 nM
COc1ccc2c(c1)C(=O)N(CCN1CCN(c3ccccc3OC)CC1)C2  Ki (ADRA1A; ligand displacement, radioligand): 15.9 nM
CC1=C(/C=C/C(C)=C/C=C/C(C)=C/c2cc(/C=C/C=C(C)/C=C/C3=C(C)CCCC3(C)C)cc[n+]2CCO)C(C)(C)CCC1  Ki (Sterol 26-hydroxylase, mitochondrial (CYP27A1, Homo sapiens, UniProt Q02318); enzyme activity, inhibitor): 2900 nM
CNC(=O)[C@@]12C[C@@H]1[C@@H](n1cnc3c(NC)nc(C#Cc4ccc(Cl)s4)nc31)[C@H](O)[C@@H]2O  Ki (Tspo; cell-free assay, radioligand): 859 nM
O=C(c1cccc(/N=N/c2cccc(OCCCN3CCCCC3)c2)c1)N1CCCC1  Ki (HRH2; ligand displacement, radioligand): > 10000 nM
CNc1nc(C#Cc2ccc(Cl)s2)nc2c1ncn2[C@@H]1O[C@H](C(=O)OC)[C@@H](O)[C@H]1O  Ki (Tspo; ligand displacement, radioligand): > 10000 nM
OCCCN1CC[C@@H]2C[C@H]1c1cc(-c3ccc(C(F)(F)F)cc3)ccc12  Ki (ADRA1A; ligand displacement, radioligand): 1990 nM
CCCCC(=O)[C@@]12C[C@@H]1[C@@H](n1ccc3c(NC)nc(C#Cc4ccc(Cl)s4)nc31)[C@H](O)[C@@H]2O  Ki (Tspo; ligand displacement, radioligand): > 10000 nM
CN1CC(Oc2cnc(C#N)cc2-c2ccn3nc(NC(=O)C4CC4)cc3c2)C1  Ki (Receptor-interacting serine/threonine-protein kinase 2 (RIPK2, Homo sapiens, UniProt O43353); enzyme activity, inhibitor): 95 nM
CNC(=O)[C@@]12C[C@@H]1[C@@H](n1cnc3c(NC)nc(C#Cc4ccc(F)c(F)c4)nc31)[C@H](O)[C@@H]2O  Ki (Tspo; ligand displacement, radioligand): > 10000 nM
COc1cccc(OC)c1OCCNCC1COc2ccccc2O1 (stereo not shown)  Ki (ADRA1A; ligand displacement, radioligand): 0.18 nM
O=C1c2ccccc2CCCN1CCCCN1CCN(c2ccccn2)CC1  Ki (ADRA1A; ligand displacement, radioligand): 867 nM
CC(C)c1nc2cc(OCCCCN3CCN(c4cccc5c4OCCO5)CC3)ccc2s1  Ki (HRH2; ligand displacement, radioligand): 240 nM
